Experiments:
[1] = Selectivity ratio of MIC for antibacterial activity against Bacteroides dorei HM-719 to antibacterial activity against Clostridioides difficile ATCC 43255; type: ADME
[2] = Selectivity ratio of MIC for antibacterial activity against Bacteroides fragilis HM-709 to antibacterial activity against Clostridioides difficile NR-13432 isolate 6; type: ADME
[3] = Selectivity ratio of MIC for antibacterial activity against Bacteroides fragilis HM-711 to antibacterial activity against Clostridioides difficile NR-13435 isolate 9; type: ADME
Clostridioides difficile [4] = assay: Antimicrobial activity against Clostridioides difficile ATCC 43255 assessed as reduction in microbial growth after 48 hrs by broth microdilution method; type: functional
Summary of the method: (§1)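 Broth microdilution: a 0.5 McFarland suspension was diluted in brain heart infusion supplemented (BHIS) broth to ~5 × 10^5 CFU/mL. Agents were serially diluted and plates incubated anaerobically at 37°C for 48 h.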

Clostridioides difficile [5] = assay: Antimicrobial activity against Clostridioides difficile ATCC 43255 assessed as drug resistance by measuring frequency of mutation at 15 times of MIC after 48 hrs; type: functional
[6] = Selectivity ratio of MIC for antibacterial activity against Bacteroides fragilis HM-711 to antibacterial activity against Clostridioides difficile NR-13432 isolate 6; type: ADME
[7] = Selectivity ratio of MIC for antibacterial activity against Bacteroides dorei HM-719 to antibacterial activity against Clostridioides difficile NR-13435 isolate 9; type: ADME
[8] = Selectivity ratio of MIC for antibacterial activity against Bacteroides dorei HM-719 to antibacterial activity against Clostridioides difficile NR-32895 P19; type: ADME
[9] = Apparent permeability across basolateral to apical side in human Caco-2 cells; type: ADME, cell-based
Summary of the method: (§2)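 Bidirectional Caco-2 monolayer transport was run by a contract lab. Papp = (V_R·C_R,end/Δt)·1/[A·(C_D,mid − C_R,mid)]. Donor mid-point is the mean of the 0-min and end donor concentrations; receiver mid-point is half the end receiver concentration. Concentrations were taken as LC peak areas.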

Enterococcus faecium = assay: Antimicrobial activity against vancomycin-resistant Enterococcus faecium ATCC 700221 assessed as reduction in microbial growth after 48 hrs by CLSI based broth microdilution method; type: functional
Summary of the method: (§3)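 CLSI broth microdilution: strains were grown aerobically overnight on tryptone soy agar at 37°C. A 0.5 McFarland suspension was diluted to ~5 × 10^5 CFU/mL in cation-adjusted Mueller-Hinton broth (E. coli) or tryptone soy broth (enterococci), and agents were serially diluted.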

Caco-2 = assay: Cytotoxicity against human Caco-2 cells assessed as reduction in cell viability at >64 ug/ml after 2 hrs by MTS assay; type: cell-based; conditions: caco-2, 2 h, dose >64 µg/ml
Summary of the method: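 Caco-2 cells were exposed to compound for 2 h, then to MTS reagent for 4 h, and absorbance was read at 490 nm. Testing was in triplicate, and viability was expressed as percent of DMSO-treated cells.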

[10] = Selectivity ratio of MIC for antibacterial activity against Bacteroides fragilis HM-709 to antibacterial activity against Clostridioides difficile NR-32895 P19; type: ADME
[11] = Selectivity ratio of MIC for antibacterial activity against Bacteroides dorei HM-719 to antibacterial activity against Clostridioides difficile NR-32904 P30; type: ADME
[12] = Selectivity ratio of MIC for antibacterial activity against Bacteroides dorei HM-719 to antibacterial activity against Clostridioides difficile NR-13432 isolate 6; type: ADME
Clostridioides difficile [13] = assay: Potency index, ratio of vancomycin MIC to test compound MIC for antibacterial activity against Clostridioides difficile NR-13432 isolate 6; type: functional
Clostridioides difficile [14] = assay: Antibacterial activity against Clostridioides difficile ATCC 43255 infected in CDI mouse model assessed as survival rate at 50 mg/kg, po for 5 days relative to control; type: functional; conditions: ATCC 43255, po, 120 h, time 5 day
[15] = Selectivity ratio of MIC for antibacterial activity against Bacteroides fragilis HM-711 to antibacterial activity against Clostridioides difficile ATCC 43255; type: ADME
Clostridioides difficile [16] = assay: Potency index, ratio of vancomycin MIC to test compound MIC for antibacterial activity against Clostridioides difficile NR-32904 P30; type: functional
[17] = Selectivity ratio of MIC for antibacterial activity against Bacteroides fragilis HM-709 to antibacterial activity against Clostridioides difficile NR-32891 P13; type: ADME
Enterococcus faecalis = assay: Antimicrobial activity against vancomycin-resistant Enterococcus […] ATCC 51299 assessed as reduction in microbial growth after 48 hrs by CLSI based broth microdilution method; type: functional; summary of the method: as §3
Clostridioides difficile [18] = assay: Antimicrobial activity against Clostridioides difficile NR-13432 isolate 6 assessed as reduction in microbial growth after 48 hrs by broth microdilution method; type: functional; summary of the method: as §1
[19] = Selectivity ratio of MIC for antibacterial activity against Bacteroides dorei HM-719 to antibacterial activity against Clostridioides difficile NR-32883 P2; type: ADME
Clostridioides difficile [20] = assay: Potency index, ratio of vancomycin MIC to test compound MIC for antibacterial activity against Clostridioides difficile NR-32891 P13; type: functional
Clostridioides difficile [21] = assay: Antimicrobial activity against Clostridioides difficile NR-13435 isolate 9 assessed as reduction in microbial growth after 48 hrs by broth microdilution method; type: functional; summary of the method: as §1
[22] = Apparent permeability across apical to basolateral side in human Caco-2 cells; type: ADME, cell-based; summary of the method: as §2
[23] = Selectivity ratio of MIC for antibacterial activity against Bacteroides fragilis HM-711 to antibacterial activity against Clostridioides difficile NR-32891 P13; type: ADME
[24] = Selectivity ratio of MIC for antibacterial activity against Bacteroides dorei HM-719 to antibacterial activity against Clostridioides difficile NR-32891 P13; type: ADME
[25] = Selectivity ratio of MIC for antibacterial activity against Bacteroides fragilis HM-709 to antibacterial activity against Clostridioides difficile ATCC 43255; type: ADME
Bacteroides fragilis = assay: Antibacterial activity against Bacteroides fragilis HM-709 assessed as reduction in microbial growth after 48 hrs by broth microdilution method; type: organism-based
Summary of the method: (§4)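 Gut commensal MICs by broth microdilution: a 0.5 McFarland suspension was diluted to ~5 × 10^5 CFU/mL in BHIS broth (Bacteroides) or MRS broth (Lactobacillus). Agents were serially diluted and incubated 48 h at 37°C. MIC was read by visual inspection of growth.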

[26] = Selectivity ratio of MIC for antibacterial activity against Bacteroides fragilis HM-709 to antibacterial activity against Clostridioides difficile NR-32883 P2; type: ADME
Lactobacillus gasseri = assay: Antibacterial activity against Lactobacillus gasseri HM-400 assessed as reduction in microbial growth after 48 hrs by broth microdilution method; summary of the method: as §4
Clostridioides difficile [27] = assay: Antimicrobial activity against Clostridioides difficile ATCC 43255 assessed as drug resistance by measuring frequency of mutation at 20 times of MIC after 48 hrs; type: functional
[28] = Selectivity ratio of MIC for antibacterial activity against Bacteroides fragilis HM-709 to antibacterial activity against Clostridioides difficile NR-32904 P30; type: ADME
Lactobacillus crispatus = assay: Antibacterial activity against Lactobacillus crispatus HM-103 assessed as reduction in microbial growth after 48 hrs by broth microdilution method; summary of the method: as §4
[29] = Selectivity ratio of MIC for antibacterial activity against Bacteroides fragilis HM-711 to antibacterial activity against Clostridioides difficile NR-32883 P2; type: ADME
Clostridioides difficile [30] = assay: Potency index, ratio of vancomycin MIC to test compound MIC for antibacterial activity against Clostridioides difficile NR-32895 P19; type: functional

Compound: O=C(Nc1nnc(-c2cc(Cl)cc(Cl)c2)o1)c1ccc(SC(F)(F)F)cc1
- Selectivity ratio [1]: 100
- Selectivity ratio [2]: 100
- Selectivity ratio [3]: 100
- MIC (Clostridioides difficile [4]): 0.04 µM
- Activity (Clostridioides difficile [5]): <1.1 10^-9No_unit
- Selectivity ratio [6]: 100
- Selectivity ratio [7]: 100
- Selectivity ratio [8]: 100
- Papp [9]: 0.1 10^-6 cm/s
- MIC (Enterococcus faecium): 0.29 µM
- Activity (Caco-2): Non-Toxic
- Selectivity ratio [10]: 100
- Selectivity ratio [11]: 100
- Selectivity ratio [12]: 100
- Ratio (Clostridioides difficile [13]): 2.5
- survival at 50 mg/kg (Clostridioides difficile [14]): 66.7%
- Selectivity ratio [15]: 100
- Ratio (Clostridioides difficile [16]): 2.5
- Selectivity ratio [17]: 100
- MIC (Enterococcus faecalis): 0.14 µM
- MIC (Clostridioides difficile [18]): 0.07 µM
- Selectivity ratio [19]: 100
- Ratio (Clostridioides difficile [20]): 2.5
- MIC (Clostridioides difficile [21]): 0.007 µM
- Papp [22]: 0.2 10^-6 cm/s
- Selectivity ratio [23]: 100
- Selectivity ratio [24]: 100
- Selectivity ratio [25]: 100
- MIC (Bacteroides fragilis): 2.3 µM
- Selectivity ratio [26]: 100
- MIC (Lactobacillus gasseri): 36.8 µM
- Activity (Clostridioides difficile [27]): <1.1 10^-9No_unit
- Selectivity ratio [28]: 100
- MIC (Lactobacillus crispatus): 36.8 µM
- Selectivity ratio [29]: 100
- Ratio (Clostridioides difficile [30]): 2.5

From ChEMBL document CHEMBL4665831, “Ultrapotent Inhibitor of Clostridioides difficile Growth, Which Suppresses Recurrence In Vivo” (J Med Chem, 2020)
